# Assay results: article PMC12166256 (Clinical Pharmacology and Therapeutics, 2025)
# Assay: Food effect study: safety and tolerability
# Type: in vivo, human
# Method in brief: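 Healthy males aged 18–55 with BMI 18–30 kg/m² were followed through dosing and a 6–8-day follow-up. Checks: physical examination, clinical laboratory tests, vital signs and 12-lead ECG, with adverse events coded in MedDRA. Events of special interest: ALT ≥2×ULN, QTcF ≥500 ms, Grade ≥2 photosensitivity, symptomatic overdose. Treatment-emergent events were summarised descriptively by organ class, preferred term and dose level for all exposed participants.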
smiles,measurement,setting,value
CN1C(=O)c2cccc(OC(F)F)c2[C@H]2C[C@@H]1c1nc3ccc(-c4cnc(C5(N)CCC5)nc4)cc3n12 [Balinatunfib],participants with at least one TEAE,200 mg fasted (five of eight),62.5%
same,"Any event TEAE, events","200 mg fasted, N = 8",7
same,"Any event TEAE, participants","200 mg fasted, N = 8",5 (62.5) n (%)
same,"Blood and lymphatic system disorders TEAE, events","200 mg fasted, N = 8",1
same,"Blood and lymphatic system disorders TEAE, participants","200 mg fasted, N = 8",1 (12.5) n (%)
same,"Blood pressure orthostatic decreased TEAE, events","200 mg fasted, N = 8",1
same,"Blood pressure orthostatic decreased TEAE, participants","200 mg fasted, N = 8",1 (12.5) n (%)
same,"Diarrhea TEAE, events","200 mg fasted, N = 8",1
same,"Diarrhea TEAE, participants","200 mg fasted, N = 8",1 (12.5) n (%)
same,"Dry skin TEAE, events","200 mg fasted, N = 8",1
same,"Dry skin TEAE, participants","200 mg fasted, N = 8",1 (12.5) n (%)
same,"Fatigue TEAE, events","200 mg fasted, N = 8",0
same,"Fatigue TEAE, participants","200 mg fasted, N = 8",0 n (%)
same,"Flatulence TEAE, events","200 mg fasted, N = 8",1
same,"Flatulence TEAE, participants","200 mg fasted, N = 8",1 (12.5) n (%)
same,"Gastrointestinal disorders TEAE, events","200 mg fasted, N = 8",2
same,"Gastrointestinal disorders TEAE, participants","200 mg fasted, N = 8",2 (25.0) n (%)
same,"General disorders and administration site conditions TEAE, events","200 mg fasted, N = 8",0
same,"General disorders and administration site conditions TEAE, participants","200 mg fasted, N = 8",0 n (%)
same,"Headache TEAE, events","200 mg fasted, N = 8",1
same,"Headache TEAE, participants","200 mg fasted, N = 8",1 (12.5) n (%)
same,"Investigations TEAE, events","200 mg fasted, N = 8",1
same,"Investigations TEAE, participants","200 mg fasted, N = 8",1 (12.5) n (%)
same,"Loss of consciousness TEAE, events","200 mg fasted, N = 8",1
same,"Loss of consciousness TEAE, participants","200 mg fasted, N = 8",1 (12.5) n (%)
same,"Muscle tightness TEAE, events","200 mg fasted, N = 8",0
same,"Muscle tightness TEAE, participants","200 mg fasted, N = 8",0 n (%)
same,"Musculoskeletal and connective tissue disorders TEAE, events","200 mg fasted, N = 8",0
same,"Musculoskeletal and connective tissue disorders TEAE, participants","200 mg fasted, N = 8",0 n (%)
same,"Nervous system disorders TEAE, events","200 mg fasted, N = 8",2
same,"Nervous system disorders TEAE, participants","200 mg fasted, N = 8",2 (25.0) n (%)
same,"Neutropenia TEAE, events","200 mg fasted, N = 8",1
same,"Neutropenia TEAE, participants","200 mg fasted, N = 8",1 (12.5) n (%)
same,"Skin and subcutaneous tissue disorders TEAE, events","200 mg fasted, N = 8",1
same,"Skin and subcutaneous tissue disorders TEAE, participants","200 mg fasted, N = 8",1 (12.5) n (%)
same,"Tendonitis TEAE, events","200 mg fasted, N = 8",0
same,"Tendonitis TEAE, participants","200 mg fasted, N = 8",0 n (%)
same,neutrophil count in the participant with Grade 2 neutropenia,"200 mg fasted, Period 1, normal range 1.46–5.85",1.42e+09 L⁻¹
same,participants with at least one TEAE,200 mg fed (four of six),66.7%
same,"Any event TEAE, events","200 mg fed, N = 6",6
same,"Any event TEAE, participants","200 mg fed, N = 6",4 (66.7) n (%)
same,"Blood and lymphatic system disorders TEAE, events","200 mg fed, N = 6",0
same,"Blood and lymphatic system disorders TEAE, participants","200 mg fed, N = 6",0 n (%)
same,"Blood pressure orthostatic decreased TEAE, events","200 mg fed, N = 6",1
same,"Blood pressure orthostatic decreased TEAE, participants","200 mg fed, N = 6",1 (16.7) n (%)
same,"Diarrhea TEAE, events","200 mg fed, N = 6",1
same,"Diarrhea TEAE, participants","200 mg fed, N = 6",1 (16.7) n (%)
same,"Dry skin TEAE, events","200 mg fed, N = 6",0
same,"Dry skin TEAE, participants","200 mg fed, N = 6",0 n (%)
same,"Fatigue TEAE, events","200 mg fed, N = 6",1
same,"Fatigue TEAE, participants","200 mg fed, N = 6",1 (16.7) n (%)
same,"Flatulence TEAE, events","200 mg fed, N = 6",0
same,"Flatulence TEAE, participants","200 mg fed, N = 6",0 n (%)
same,"Gastrointestinal disorders TEAE, events","200 mg fed, N = 6",1
same,"Gastrointestinal disorders TEAE, participants","200 mg fed, N = 6",1 (16.7) n (%)
same,"General disorders and administration site conditions TEAE, events","200 mg fed, N = 6",1
same,"General disorders and administration site conditions TEAE, participants","200 mg fed, N = 6",1 (16.7) n (%)
same,"Headache TEAE, events","200 mg fed, N = 6",1
same,"Headache TEAE, participants","200 mg fed, N = 6",1 (16.7) n (%)
same,"Investigations TEAE, events","200 mg fed, N = 6",1
same,"Investigations TEAE, participants","200 mg fed, N = 6",1 (16.7) n (%)
same,"Loss of consciousness TEAE, events","200 mg fed, N = 6",0
same,"Loss of consciousness TEAE, participants","200 mg fed, N = 6",0 n (%)
same,"Muscle tightness TEAE, events","200 mg fed, N = 6",1
same,"Muscle tightness TEAE, participants","200 mg fed, N = 6",1 (16.7) n (%)
same,"Musculoskeletal and connective tissue disorders TEAE, events","200 mg fed, N = 6",2
same,"Musculoskeletal and connective tissue disorders TEAE, participants","200 mg fed, N = 6",2 (33.3) n (%)
same,"Nervous system disorders TEAE, events","200 mg fed, N = 6",1
same,"Nervous system disorders TEAE, participants","200 mg fed, N = 6",1 (16.7) n (%)
same,"Neutropenia TEAE, events","200 mg fed, N = 6",0
same,"Neutropenia TEAE, participants","200 mg fed, N = 6",0 n (%)
same,"Skin and subcutaneous tissue disorders TEAE, events","200 mg fed, N = 6",0
same,"Skin and subcutaneous tissue disorders TEAE, participants","200 mg fed, N = 6",0 n (%)
same,"Tendonitis TEAE, events","200 mg fed, N = 6",1
same,"Tendonitis TEAE, participants","200 mg fed, N = 6",1 (16.7) n (%)
same,"Grade ≥ 3 TEAE, treatment-emergent SAEs, AESIs",food effect study,No participants
